Laboratory results reported in ChEMBL document CHEMBL1154246, “Spirobisnaphthalene analogues from the endophytic fungus Preussia sp” (J Nat Prod, 2009).
≈ marks a conversion by molar mass, not a printed value. Calls of active or inactive are those of the source.

What was measured:
BGC-823 = experiment: Cytotoxicity against human BGC823 cells by MTT assay; format: functional, cell-based
Outline: (§1)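 MTT viability read-out in human cancer lines: A2780 ovarian, BEL-7404 liver, A-549, BGC-823 and HCT-8. IC50 derived from the concentration–response data.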

Staphylococcus aureus [1] = experiment: Antibacterial activity against Staphylococcus aureus CMCC B26003 at 5 ug/disk after 24 hrs by paper disk method; format: functional
Outline: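 S. aureus grown in MHB broth, final 10^6 cfu/mL. Compound loaded onto 6 mm paper disks at 5 µg/disk and placed on MH agar, 37 °C for 24 h. Inhibition zone diameter measured in mm, n = 3.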

Staphylococcus aureus [2] = experiment: Antibacterial activity against Staphylococcus aureus CMCC B26003 after 24 hrs by agar dilution method; format: functional
Outline: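 S. aureus prepared from broth culture in MHB, final inoculum 10^6 cfu/mL. Agar dilution following NCCLS 2002 criteria, with 11 concentrations from 800 down to 0.78 µM (twofold steps).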

HCT-8 = experiment: Cytotoxicity against human HCT8 cells by MTT assay; format: functional, cell-based; outline: as §1
A2780 = experiment: Cytotoxicity against human A2780 cells by MTT assay; format: functional, cell-based; outline: as §1
[3] = Cytotoxicity against human Bel7404 cells by MTT assay; format: functional, cell-based, BEL-7404; outline: as §1
Candida albicans [4] = experiment: Antifungal activity against Candida albicans ATCC 10231 at 50 ug/disk after 48 hrs by paper disk method; format: functional, organism-based
Outline: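 C. albicans grown in SDB broth, final 10^5 cfu/mL. Compound applied to 6 mm paper disks at 50 µg/disk on SD agar and incubated at 25 °C for 48 h. Zone of inhibition measured in mm.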

A549 = experiment: Cytotoxicity against human A549 cells by MTT assay; format: functional, cell-based; outline: as §1
Staphylococcus aureus [5] = experiment: Antibacterial activity against Staphylococcus aureus CMCC B26003 at 10 ug/disk after 24 hrs by paper disk method; format: functional; conditions: CMCC B26003, 24 h, read-out: IZ
Outline: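 Paper-disk diffusion against S. aureus at 10 µg/disk on MH agar, inoculum 10^6 cfu/mL from MHB broth, 6 mm disks, 37 °C for 24 h. Inhibition zone diameter recorded in mm, n = 3.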

Candida albicans [6] = experiment: Antifungal activity against Candida albicans ATCC 10231 at 25 ug/disk after 48 hrs by paper disk method; format: functional; conditions: ATCC 10231, 48 h, read-out: IZ
Outline: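 C. albicans ATCC 10231 grown in SDB broth culture, adjusted to a final 10^5 cfu/mL, and spread on SD agar. Sample loaded onto 6 mm paper disks placed on the agar surface. Plates incubated at 25 °C for 48 h. Read-out is the diameter of the inhibition zone in mm.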

[7] = Homo sapiens, BGC-823, read-out: IC50
[8] = Homo sapiens, HCT-8, read-out: IC50
[9] = Homo sapiens, BEL-7404, read-out: IC50

Compound | IC50 (BGC-823; bgc-823) | inhibition zone (IZ) (Staphylococcus aureus [1]) | MIC (Staphylococcus aureus [2]) | IC50 (HCT-8; hct-8) | IC50 (A2780; a2780) | IC50 ([3]; bel-7404) | Activity (Candida albicans [4]) | IC50 (A549; a549) | IC50 (BGC-823; [7]) [nM] | IC50 (HCT-8; [8]) [nM] | IC50 [3, 9] [nM] | other results
O=C1C=Cc2cc3c(c4ccc(O)c1c24)C1(Oc2cccc4cccc(c24)O1)C1C(=O)C=CC31O (centres undefined) [SPIROPREUSSIONE B] | Not Active | inactive | inactive | Not Active | Not Active | Not Active | inactive | Not Active |  |  |  | 
O=C1C=CC(=O)C12C=CC1(Oc3cccc4cccc(c34)O1)C2O (centres undefined) [SPIROPREUSSIONE A] |  |  |  |  |  |  | inactive |  | > 10000 | > 10000 | 3000 | zone of inhibition at 5 µg/disc (Staphylococcus aureus [1]; CMCC B26003, 24 h, read-out: IZ): 16.4 mm; MIC (Staphylococcus aureus [2]; CMCC B26003, 24 h): 25 µM (≈ 8.01 µg/mL); IC50 (A2780; Homo sapiens, A2780, read-out: IC50): 2400 nM; IC50 (A549; Homo sapiens, A549, read-out: IC50): > 10000 nM
CC(=O)O[C@H]1C(=O)[C@@]2(C)[C@H]([C@H](OC(=O)c3ccccc3)[C@]3(O)C[C@H](OC(=O)[C@H](O)[C@@H](NC(=O)c4ccccc4)c4ccccc4)C(C)=C1C3(C)C)[C@]1(OC(C)=O)CO[C@@H]1C[C@@H]2O [PACLITAXEL] |  |  |  |  |  |  |  |  | 3.3 | 3.6 | 12.3 | 
Oc1ccc2c(c1)C1(Oc3cccc4cccc(c34)O1)[C@@H]1O[C@@H]1[C@@H]2O [SPIROPREUSSOMERIN A] | Not Active | inactive | inactive | Not Active | Not Active | Not Active | inactive | Not Active |  |  |  | 
CC1(C)S[C@@H]2[C@H](NC(=O)[C@H](N)c3ccccc3)C(=O)N2[C@H]1C(=O)O [AMPICILLIN SODIUM] |  |  |  |  |  |  |  |  |  |  |  | zone of inhibition at 10 µg/disc (Staphylococcus aureus [5]): 38.2 mm
OC(Cn1cncn1)(Cn1cncn1)c1ccc(F)cc1F [FLUCONAZOLE] |  |  |  |  |  |  |  |  |  |  |  | zone of inhibition at 25 µg/disc (Candida albicans [6]): 31.3 mm
